Here are results for one compound from ChEMBL document CHEMBL4765233, “From Lead to Drug Candidate: Optimization of 3-(Phenylethynyl)-1H-pyrazolo[3,4-d]pyrimidin-4-amine Derivatives as Agents for the Treatment of Triple Negative Breast Cancer” (J Med Chem, 2016).

SMILES strings stand for the structures. Active and inactive are the calls of the source. The calls are words filed in the database; no cut-off is given here.

Data set [1] deals with MDA-MB-231. In words: Antiproliferative activity against human MDA-MB-231 cells assessed as reduction in cell viability incubated for 72 hrs by MTT assay. The data set is classed as functional, cell-based. The settings on record: MDA-MB-231, 72 h. The essentials: (§1)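 MTT viability assay. ATCC cell lines were grown in designated medium with 10% FBS at 37 °C, 5% CO2. Cells seeded at 1500−30000 per well and incubated 24 h, then exposed to compound (0−10 μg/mL) for 72 h. MTT added for 2−4 h. Formazan dissolved in DMSO (adherent) or acidified SDS overnight (suspension), absorbance read at 570 nm. Triplicates; IC50 calculated.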

The nature of data set [2]: Half-life in Sprague-Dawley rat at 10 mg/kg, po administered via gavage by LC-MS analysis. The settings on record: in vivo. The data set is classed as ADME, organism-based.
Data set [3] concerns the target Proto-oncogene tyrosine-protein kinase Src (Homo sapiens) (UniProt P12931). Nature of the data set: Inhibition of Src in human MDA-MB-231 cells assessed as inhibition of STAT3 phosphorylation at 0.1 to 0.3 uM incubated for 20 hrs by Western blot analysis. The data set is classed as cell-based. The settings on record: dose 0.1-0.3 µM. The essentials:
(§2)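 MDA-MB-231 cells treated with a series of concentrations for 20 h at 37 °C. Cells washed with ice-cold saline and lysed in RIPA buffer with protease cocktail. Lysates cleared at 12000 rpm for 10 min at 4 °C and protein quantified by Bradford. Equal protein separated by SDS-PAGE, transferred to PVDF and probed with antibodies.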
For orientation: Immunoblotting shows a protein as a band on a membrane.

A short description of data set [4]: Acute toxicity in female Sprague-Dawley rat assessed as increase of body weight at 200 mg/kg, po administered as single dose and monitored every 3 days. The data set is classed as organism-based. The settings on record: in vivo, 72 h. The essentials: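 Sprague-Dawley rats (n = 3) received a single oral dose of 200 mg/kg in sterile water with 25% (v/v) PEG400 plus 5% DMSO. Behaviour and side effects were monitored daily, and average body weight was measured every 3 days.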

Data set [5] in a line: Acute toxicity in Sprague-Dawley rat assessed as histopathological changes in liver at 100 mg/kg, po administered as single dose measured after 24 hrs by H and E staining based light microscope analysis. The data set is classed as organism-based. Conditions: in vivo. The essentials: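 Sprague-Dawley rats received a single oral dose of 100 mg/kg in sterile water with 25% (v/v) PEG400 plus 5% DMSO. Organs were examined by histology and immunohistochemistry for pathological changes. Behaviour and side effects were checked daily.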

In data set [6] the test system is MDA-MB-231. Nature of the data set: Inhibition of ERK phosphorylation in human MDA-MB-231 cells at 0.01 to 0.3 uM incubated for 20 hrs by Western blot analysis. The data set is classed as cell-based. The settings on record: dose 0.01-0.3 µM. The essentials:
as §2

Another data set has as its system MDA-MB-435. Nature of the data set: Antiproliferative activity against human MDA-MB-435 cells assessed as reduction in cell viability incubated for 72 hrs by MTT assay. The data set is classed as functional, cell-based. The settings on record: MDA-MB-435, 72 h. The essentials:
as §1
On the technique in general: Tetrazolium assays rely on reduction of a dye to a coloured formazan, in cell work by metabolically active cells.

Data set [7] can be described thus: Metabolic stability in dog liver microsomes assessed as parent compound remaining at 1 uM measured after 60 mins in presence of NADPH by HPLC-MS/MS analysis. The data set is classed as ADME, Canis lupus familiaris, Microsome. The settings on record: read-out: Stabilty. The essentials:
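Compound at 1 μM incubated with 0.5 mg/mL liver microsomes and 1 mM NADPH. Samples taken at 0, 10, 15, 30, 45 and 60 min and quenched with acetonitrile. After centrifugation, supernatant analysed by HPLC-MS/MS, with percent parent remaining relative to the 0 min area.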
For orientation: Liver microsomes are a subcellular fraction often used to study metabolism.

Another data set has as its system DU-145. Nature of the data set: Antiproliferative activity against human DU-145 cells assessed as reduction in cell viability incubated for 72 hrs by MTT assay. The format is functional, cell-based. Conditions: DU-145, 72 h. The essentials:
as §1

Data set [8] deals with Mitogen-activated protein kinase 1 (Homo sapiens, UniProt P28482). Nature of the data set: Inhibition of human full length recombinant ERK2 using myelin basic protein as substrate incubated for 40 mins in presence of [gamma33P-ATP] by radiometric scintillation counting analysis.
Mitogen-activated protein kinase 1, sequence (P28482 whole entry): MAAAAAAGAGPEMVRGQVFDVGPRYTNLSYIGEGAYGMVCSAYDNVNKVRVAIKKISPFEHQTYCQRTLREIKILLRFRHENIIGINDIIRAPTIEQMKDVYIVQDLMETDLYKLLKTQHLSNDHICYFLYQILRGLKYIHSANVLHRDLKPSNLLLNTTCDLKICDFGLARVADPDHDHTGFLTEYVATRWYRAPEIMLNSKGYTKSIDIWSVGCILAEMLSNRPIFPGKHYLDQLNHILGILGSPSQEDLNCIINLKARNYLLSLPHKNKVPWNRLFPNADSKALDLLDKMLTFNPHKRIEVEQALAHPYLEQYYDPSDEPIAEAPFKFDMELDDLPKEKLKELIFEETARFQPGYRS
The test system of data set [9] is MDA-MB-231. In words: Inhibition of MEK phosphorylation in human MDA-MB-231 cells at 0.01 to 0.3 uM incubated for 20 hrs by Western blot analysis. The format is cell-based. Conditions: dose 0.01-0.3 µM. In short, it runs like this:
as §2

For another data set, the system named is Mus musculus. Nature of the data set: In vivo inhibition of ERK in SCID mouse xenografted with human MDA-MB-231 cells assessed as reduction in phosphorylation of ERK in tumor tissue at 40 mg/kg, po QD for 21 days by immunohistochemical analysis. Conditions: dose 40.0 mg/kg/day, time 21.0 day. The format is functional, organism-based. The essentials:
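Tumors taken from xenografted SCID mice dosed orally at 40 mg/kg/q.d. or given control; mice euthanized at set times. Tumors formalin-fixed and paraffin-embedded, stained by immunohistochemistry for phospho-proteins, and imaged by light microscopy.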

The nature of data set [10]: Tmax in Sprague-Dawley rat at 10 mg/kg, po administered via gavage by LC-MS analysis. The data set is classed as ADME, organism-based. Conditions: in vivo.
The nature of data set [11]: Inhibition of human recombinant EGFR T790M/L858R mutant (696 to end residues) using GGMEDIYFEFMGGKKK as substrate incubated for 40 mins in presence of [gamma33P-ATP] by radiometric scintillation counting analysis. In short, it runs like this: (§3)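 Radiometric kinase assay run as an external profiling service, with ATP at the Km of each kinase. IC50 values are means of two independent experiments.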

Another data set relates to NCI-H1437. Nature of the data set: Antiproliferative activity against human NCI-H1437 cells assessed as reduction in cell viability incubated for 72 hrs by MTT assay. The format is functional, cell-based. The settings on record: NCI-H1437, 72 h. The essentials:
as §1

Data set [12] concerns the target Platelet-derived growth factor receptor beta (Homo sapiens, UniProt P09619). Nature of the data set: Inhibition of human recombinant PDGFRbeta (557 to end residues) using poly(Glu, Tyr)4:1 as substrate incubated for 40 mins in presence of [gamma33P-ATP] by radiometric scintillation counting analysis.
Data set [13] has as its target Platelet-derived growth factor receptor alpha (Homo sapiens, UniProt P16234). In words: Inhibition of human recombinant PDGFRalpha (550 to end residues) using poly(Glu, Tyr)4:1 as substrate incubated for 40 mins in presence of [gamma33P-ATP] by radiometric scintillation counting analysis. In short, it runs like this:
as §3

Data set [14] concerns MDA-MB-231. Nature of the data set: Antimigratory activity against human MDA-MB-231 cells assessed as inhibition of cell migration at 0.3 uM incubated for 20 hrs by wound healing assay. The format is functional, cell-based. In short, it runs like this:
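MDA-MB-231 monolayer grown to confluence, scratched with a sterile pipet tip, rinsed with physiological saline, then given DMEM containing vehicle or compound. Wound imaged after 20 h to assess migration.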

For data set [15], the target named is Fibroblast growth factor receptor 2 (Homo sapiens, UniProt P21802, N549H). Nature of the data set: Inhibition of human recombinant FGFR2 N549H mutant (456 to 770 residues) using GGEEEEYFELVKKKK as substrate incubated for 40 mins in presence of [gamma33P-ATP] by radiometric scintillation counting analysis.
Fibroblast growth factor receptor 2, sequence (P21802 22-821 N549H limits assumed): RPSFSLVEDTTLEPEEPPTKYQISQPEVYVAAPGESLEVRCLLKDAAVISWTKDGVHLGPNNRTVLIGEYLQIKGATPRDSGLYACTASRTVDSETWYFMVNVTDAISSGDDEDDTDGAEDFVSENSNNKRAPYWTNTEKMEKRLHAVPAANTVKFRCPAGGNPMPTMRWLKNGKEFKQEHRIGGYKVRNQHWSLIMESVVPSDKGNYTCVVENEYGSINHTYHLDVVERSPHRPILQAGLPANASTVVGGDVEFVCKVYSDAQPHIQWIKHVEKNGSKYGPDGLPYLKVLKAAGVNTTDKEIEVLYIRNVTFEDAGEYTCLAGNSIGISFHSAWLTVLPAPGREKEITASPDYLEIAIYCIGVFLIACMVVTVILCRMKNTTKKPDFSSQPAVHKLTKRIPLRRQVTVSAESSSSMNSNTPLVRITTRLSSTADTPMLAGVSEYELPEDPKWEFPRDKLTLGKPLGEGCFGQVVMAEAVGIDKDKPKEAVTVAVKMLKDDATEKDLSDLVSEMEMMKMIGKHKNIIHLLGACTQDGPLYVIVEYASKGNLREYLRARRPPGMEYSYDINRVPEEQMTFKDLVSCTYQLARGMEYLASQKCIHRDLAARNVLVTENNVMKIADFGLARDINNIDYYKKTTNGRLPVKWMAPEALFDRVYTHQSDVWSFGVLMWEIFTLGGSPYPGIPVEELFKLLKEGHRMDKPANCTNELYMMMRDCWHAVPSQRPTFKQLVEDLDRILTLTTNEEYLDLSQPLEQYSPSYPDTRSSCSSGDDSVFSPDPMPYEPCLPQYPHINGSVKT
In data set [16] the target is Mitogen-activated protein kinase 14 (Homo sapiens, UniProt Q16539). Nature of the data set: Inhibition of human full length recombinant p38alpha using myelin basic protein as substrate incubated for 40 mins in presence of [gamma33P-ATP] by radiometric scintillation counting analysis. The essentials:
as §3

The species named for the next data set is Danio rerio. In words: Antiangiogenesis activity in EGFP-labelled zebrafish embryo assessed as reduction in formation of intersegmental vessels at 1.25 to 5 uM incubated for overnight by fluorescence microscopic analysis. Conditions: dose 1.25-5 µM. The format is functional, organism-based. In short, it runs like this: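 Transgenic FLK:EGFP zebrafish kept at 28 °C, pH 7.2−7.4, 14 h light/10 h dark. Embryos at 30 hpf incubated overnight with compound at 1.25, 2.5 or 5 μM beside a blank control. Fish anaesthetized, then vessels imaged by fluorescence microscopy.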

Another data set has as its system L02. In words: Cytotoxicity against human L02 cells assessed as reduction in cell viability incubated for 72 hrs by MTT assay. The settings on record: L02, 72 h. The data set is classed as cell-based. The essentials:
as §1

Platelet-derived growth factor receptor beta, sequence (P09619 whole entry): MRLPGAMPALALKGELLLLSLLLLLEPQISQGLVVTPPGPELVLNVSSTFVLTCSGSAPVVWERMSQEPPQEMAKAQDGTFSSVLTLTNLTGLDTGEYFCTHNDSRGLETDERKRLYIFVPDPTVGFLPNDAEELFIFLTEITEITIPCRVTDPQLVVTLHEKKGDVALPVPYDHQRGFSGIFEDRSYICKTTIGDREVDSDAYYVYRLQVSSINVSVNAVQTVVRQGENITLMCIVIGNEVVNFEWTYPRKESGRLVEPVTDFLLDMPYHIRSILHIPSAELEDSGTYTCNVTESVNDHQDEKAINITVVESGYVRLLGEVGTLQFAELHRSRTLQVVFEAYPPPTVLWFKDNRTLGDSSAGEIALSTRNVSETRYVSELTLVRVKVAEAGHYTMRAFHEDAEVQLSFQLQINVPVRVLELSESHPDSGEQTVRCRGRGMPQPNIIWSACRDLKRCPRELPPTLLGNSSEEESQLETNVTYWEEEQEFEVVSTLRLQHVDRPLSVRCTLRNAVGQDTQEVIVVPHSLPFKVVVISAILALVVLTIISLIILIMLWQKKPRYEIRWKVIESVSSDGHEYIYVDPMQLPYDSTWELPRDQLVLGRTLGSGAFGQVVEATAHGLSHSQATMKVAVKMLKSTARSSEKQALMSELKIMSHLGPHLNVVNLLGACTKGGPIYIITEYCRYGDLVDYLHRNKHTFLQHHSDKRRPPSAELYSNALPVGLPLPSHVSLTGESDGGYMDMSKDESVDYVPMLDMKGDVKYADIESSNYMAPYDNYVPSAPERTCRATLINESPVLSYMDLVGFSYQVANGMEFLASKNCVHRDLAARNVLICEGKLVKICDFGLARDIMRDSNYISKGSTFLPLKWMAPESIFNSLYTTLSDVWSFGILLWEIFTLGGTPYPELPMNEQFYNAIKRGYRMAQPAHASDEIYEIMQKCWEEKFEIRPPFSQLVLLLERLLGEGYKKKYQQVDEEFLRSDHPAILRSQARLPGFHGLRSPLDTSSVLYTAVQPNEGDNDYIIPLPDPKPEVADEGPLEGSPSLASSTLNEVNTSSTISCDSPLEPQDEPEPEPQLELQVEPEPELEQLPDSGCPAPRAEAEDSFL
Proto-oncogene tyrosine-protein kinase Src (Homo sapiens), sequence (P12931 2-536 limits assumed): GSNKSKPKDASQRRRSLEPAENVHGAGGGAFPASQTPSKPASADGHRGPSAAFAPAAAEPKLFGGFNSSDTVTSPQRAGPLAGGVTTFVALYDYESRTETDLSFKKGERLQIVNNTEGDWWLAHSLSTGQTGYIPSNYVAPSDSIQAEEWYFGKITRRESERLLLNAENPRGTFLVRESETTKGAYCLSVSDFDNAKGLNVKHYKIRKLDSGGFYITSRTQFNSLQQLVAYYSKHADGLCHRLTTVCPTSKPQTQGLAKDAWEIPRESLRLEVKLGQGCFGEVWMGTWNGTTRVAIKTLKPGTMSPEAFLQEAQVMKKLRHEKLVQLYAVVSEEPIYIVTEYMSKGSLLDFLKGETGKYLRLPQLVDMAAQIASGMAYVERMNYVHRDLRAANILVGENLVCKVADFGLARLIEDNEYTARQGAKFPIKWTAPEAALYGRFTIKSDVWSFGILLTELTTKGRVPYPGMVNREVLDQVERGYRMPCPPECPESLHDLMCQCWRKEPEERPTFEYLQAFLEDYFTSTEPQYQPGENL
Mitogen-activated protein kinase 14, sequence (Q16539 whole entry): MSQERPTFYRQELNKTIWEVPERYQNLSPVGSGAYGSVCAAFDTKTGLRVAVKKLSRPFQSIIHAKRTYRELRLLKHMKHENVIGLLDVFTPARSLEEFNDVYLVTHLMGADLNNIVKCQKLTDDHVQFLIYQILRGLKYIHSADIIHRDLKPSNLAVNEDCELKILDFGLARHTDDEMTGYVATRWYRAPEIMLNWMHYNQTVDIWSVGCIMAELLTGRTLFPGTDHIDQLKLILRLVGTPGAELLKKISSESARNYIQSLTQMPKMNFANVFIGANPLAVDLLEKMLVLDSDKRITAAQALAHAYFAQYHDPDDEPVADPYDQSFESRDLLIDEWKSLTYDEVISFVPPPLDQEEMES
Platelet-derived growth factor receptor alpha, sequence (P16234 whole entry): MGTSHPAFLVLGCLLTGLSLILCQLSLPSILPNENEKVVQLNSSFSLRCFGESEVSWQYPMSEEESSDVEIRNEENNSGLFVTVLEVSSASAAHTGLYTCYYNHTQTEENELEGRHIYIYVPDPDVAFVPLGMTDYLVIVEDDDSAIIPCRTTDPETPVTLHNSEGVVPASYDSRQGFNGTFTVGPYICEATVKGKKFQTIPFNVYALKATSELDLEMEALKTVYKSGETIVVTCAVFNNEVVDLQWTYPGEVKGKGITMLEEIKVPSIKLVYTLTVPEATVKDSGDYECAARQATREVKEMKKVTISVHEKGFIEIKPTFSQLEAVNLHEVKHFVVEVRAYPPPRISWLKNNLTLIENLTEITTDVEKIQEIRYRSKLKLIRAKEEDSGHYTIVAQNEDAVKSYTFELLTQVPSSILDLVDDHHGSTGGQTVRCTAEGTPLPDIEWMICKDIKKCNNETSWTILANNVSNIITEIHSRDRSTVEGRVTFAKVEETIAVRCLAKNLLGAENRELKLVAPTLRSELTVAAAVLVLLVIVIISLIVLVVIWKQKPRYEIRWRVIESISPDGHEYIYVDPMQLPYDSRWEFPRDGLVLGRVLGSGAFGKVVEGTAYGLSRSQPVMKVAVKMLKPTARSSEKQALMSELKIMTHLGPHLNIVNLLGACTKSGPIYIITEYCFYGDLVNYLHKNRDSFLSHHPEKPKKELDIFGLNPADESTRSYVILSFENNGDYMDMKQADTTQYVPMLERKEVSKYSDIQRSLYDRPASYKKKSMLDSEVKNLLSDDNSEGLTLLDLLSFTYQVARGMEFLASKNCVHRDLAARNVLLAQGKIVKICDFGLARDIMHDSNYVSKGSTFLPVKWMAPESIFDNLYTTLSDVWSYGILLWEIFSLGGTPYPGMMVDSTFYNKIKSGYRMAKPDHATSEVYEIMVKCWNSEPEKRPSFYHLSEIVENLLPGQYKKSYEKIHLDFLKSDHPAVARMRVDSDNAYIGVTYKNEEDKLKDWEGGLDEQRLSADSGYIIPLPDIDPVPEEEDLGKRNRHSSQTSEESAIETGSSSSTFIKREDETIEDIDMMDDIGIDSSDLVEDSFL

Turning to `Cc1ccc(NC(=O)c2ccc(C)c(C(F)(F)F)c2)cc1C#Cc1nn([C@H]2CC[C@H](O)CC2)c2ncnc(N)c12`, the IC50 – broadly, the concentration that gives 50% inhibition – with MDA-MB-231 [1] is 0.03 µM; in the data set on MDA-MB-435, 0.008 µM; in the data set on DU-145 it was more than 10 µM; in [8] it was more than 10 µM; in data set [11], 0.008 µM; with NCI-H1437, 2.34 µM. Moreover, the IC50 in [12] was more than 10 µM; in data set [13], 1.29 µM; in data set [15], 0.04 µM; in [16], 0.342 µM; with L02, more than 10 µM. Also, in data set [2], the half-life (in general, the time in which the quantity being followed falls by half) was 18.9 h. In addition, the inhibition entry (in data set [3]; in the data set with MDA-MB-231 [6]; in the data set with MDA-MB-231 [9]; with Mus musculus) was “Active” throughout. Moreover, the Activity entry in [4] and in [5] was “Non-Toxic” in each case. Also, the remaining at 1 h, 1 µM in [7] was more than 90%. Moreover, the Tmax (as a rule, the time at which the peak concentration occurs) in [10] was determined as 4 h. In addition, the outcome with MDA-MB-231 [14] and in the data set listed under Danio rerio was Active.
